Results from ChEMBL document CHEMBL1275344, “Synthesis and antimalarial assessment of a new series of orally active amino-functionalized spiro 1,2,4-trioxanes” (J Med Chem, 2010).
Active and inactive are the calls of the source. The rule behind the calls is not given here.

How the values were obtained:
[1] = test system: Plasmodium yoelii nigeriensis; test: Antimalarial activity against multidrug-resistant Plasmodium yoelii nigeriensis infected in Swiss mice (Mus musculus) assessed as suppression of parasitaemia at 96 mg/kg, perorally for 4 days relative to control; assay type: functional; conditions: route oral
How it was run: (§1)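 Swiss mice of either sex (20 ± 2 g) infected intraperitoneally with 1 × 10⁶ MDR P. yoelii nigeriensis parasites on day 0. Five mice per dose group, given oral doses in groundnut oil, twice daily on days 0–3. Parasitaemia read from day-4 thin blood smears. Suppression = [(C − T)/C] × 100, with C and T the control and treated parasitaemia. 100% means no parasites seen in 50 oil-immersion fields.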

[2] = test system: Plasmodium yoelii nigeriensis; test: Antimalarial activity against multidrug-resistant Plasmodium yoelii nigeriensis infected in Swiss mice (Mus musculus) assessed as suppression of parasitaemia at 48 mg/kg, peroral for 4 days relative to control; assay type: functional; conditions: route oral; how it was run: as §1
[3] = test system: Plasmodium yoelii nigeriensis; test: Antimalarial activity against multidrug-resistant Plasmodium yoelii nigeriensis infected in Swiss mice (Mus musculus) assessed as curated mice (Mus musculus) at 96 mg/kg, peroral for 4 days; assay type: functional, organism-based; parameters: dose 96 mg/kg
How it was run: (§2)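 Swiss mice of either sex (20 ± 2 g) inoculated intraperitoneally with 1 × 10⁶ MDR P. yoelii nigeriensis parasites on day 0. Five mice per dose group, dosed orally in groundnut oil (0.1 mL), in two divided doses daily from day 0 to 3. Thin blood smears read on day 4, then twice weekly to day 28. Mice without patent infection by day 28 counted as cured. β-Arteether was the positive control.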

[4] = Lipophilicity, log P of the compound; assay type: physicochemical; conditions: octanol/water
[5] = test system: Plasmodium yoelii nigeriensis; test: Antimalarial activity against multidrug-resistant Plasmodium yoelii nigeriensis infected in Swiss mice (Mus musculus) assessed as curated mice (Mus musculus) at 48 mg/kg, peroral for 4 days; assay type: functional, organism-based; parameters: dose 48 mg/kg; how it was run: as §2
[6] = test system: Plasmodium yoelii nigeriensis; test: Antimalarial activity against multidrug-resistant Plasmodium yoelii nigeriensis infected in Swiss mice (Mus musculus) assessed as curated mice (Mus musculus) at 24 mg/kg, peroral for 4 days; assay type: functional, organism-based; parameters: dose 24 mg/kg; how it was run: as §2
[7] = test system: Plasmodium yoelii nigeriensis; test: Antimalarial activity against multidrug-resistant Plasmodium yoelii nigeriensis infected in Swiss mice (Mus musculus) assessed as suppression of parasitaemia at 24 mg/kg, peroral for 4 days relative to control; assay type: functional; conditions: route oral; how it was run: as §1
[8] = test system: Plasmodium yoelii nigeriensis; test: Antimalarial activity against multidrug-resistant Plasmodium yoelii nigeriensis infected in Swiss mice (Mus musculus) assessed as suppression of parasitaemia at 12 mg/kg, peroral for 4 days relative to control; assay type: functional; conditions: route oral; how it was run: as §1
[9] = test system: Plasmodium yoelii nigeriensis; test: Antimalarial activity against multidrug-resistant Plasmodium yoelii nigeriensis infected in Swiss mice (Mus musculus) assessed as curated mice (Mus musculus) at 12 mg/kg, peroral for 4 days; assay type: functional, organism-based; parameters: dose 12 mg/kg; how it was run: as §2

Row | Structure (SMILES) | Activity [1] [%] | Activity [2] [%] | Activity [3] | logP [4] | Activity [5] | Activity [6] | Activity [7] [%] | Activity ([8]; 12 mg/kg) [%] | Activity [8] [%] | Activity [9]
1 | C=C(c1ccc2ccccc2c1)C1CCC2(CC1)COC(Nc1cccc(C(F)(F)F)c1)OO2 (stereo not given) | 100 | 100 | Active | 6.51 |  |  |  |  |  | 
2 | C=C(c1ccc2ccccc2c1)C1CCC2(CC1)COC(Nc1ccc(C(F)(F)F)cc1)OO2 (single isomer, unassigned; more polar) [listing 1 of 2 here] |  |  | Active |  | Active | Active |  |  |  | 
3 | C=C(c1cccc2ccccc12)C1CCC2(CC1)COC(Nc1ccc(C(F)(F)F)cc1)OO2 (stereo not given) | 100 | 100 | Active | 6.51 |  |  |  |  |  | 
4 | C=C(c1ccc2c(c1)Cc1ccccc1-2)C1CCC2(CC1)COC(Nc1ccc(OC)cc1)OO2 (stereo not given) | 100 | 100 | Active | 6.2 | inactive |  |  |  |  | 
5 | C=C(c1ccc2c(c1)Cc1ccccc1-2)C1CCC2(CC1)COC(Nc1ccccc1)OO2 (stereo not given) | 100 | 100 | Active | 6.33 |  |  |  |  |  | 
6 | C=C(c1ccc2ccccc2c1)C1CCC2(CC1)COC(Nc1cc(Cl)cc(Cl)c1)OO2 (stereo not given) | 100 | 100 | Active | 6.71 |  |  |  |  |  | 
7 | C=C(c1ccc2ccccc2c1)C1CCC2(CC1)COC(Nc1ccc(C)cc1)OO2 (stereo not given) | 100 | 100 | Active | 6.08 |  |  |  |  |  | 
8 | C=C(c1ccc2c(c1)Cc1ccccc1-2)C1CCC2(CC1)COC(Nc1ccc(C)cc1)OO2 (stereo not given) | 100 | 100 | Active | 6.81 |  |  |  |  |  | 
9 | CCO[C@H]1O[C@@H]2O[C@@]3(C)CC[C@H]4[C@H](C)CC[C@@H]([C@H]1C)[C@@]24OO3 [ARTEMOTIL] |  | 100 |  |  | Active |  | 100 |  |  | 
10 | C=C(c1ccc2ccccc2c1)C1CCC2(CC1)COC(Nc1ccc(C(F)(F)F)cc1)OO2 (single isomer, unassigned; less polar) [listing 1 of 2 here] | 100 | 100 |  | 6.51 |  |  | 100 | 6.25 |  | 
11 | C=C(c1ccc2c(c1)Cc1ccccc1-2)C1CCC2(CC1)COC(Nc1ccc(C(F)(F)F)cc1)OO2 (stereo not given) | 100 | 100 | Active | 7.25 |  |  |  |  |  | 
12 | C=C(c1cccc2ccccc12)C1CCC2(CC1)COC(Nc1ccc(Cl)cc1)OO2 (stereo not given) | 100 | 100 |  | 6.15 |  |  |  |  |  | 
13 | C=C(c1ccc2ccc3ccccc3c2c1)C1CCC2(CC1)COC(Nc1ccc(OC)cc1)OO2 (stereo not given) | 100 | 100 | Active | 6.46 |  |  |  |  |  | 
14 | C=C(c1ccc2ccc3ccccc3c2c1)C1CCC2(CC1)COC(Nc1ccc(F)cc1)OO2 (stereo not given) | 100 | 100 | Active | 6.74 |  |  |  |  |  | 
15 | C=C(c1ccc2ccc3ccccc3c2c1)C1CCC2(CC1)COC(Nc1cccc(C(F)(F)F)c1)OO2 (stereo not given) | 100 | 100 | Active | 7.51 | inactive |  |  |  |  | 
16 | C=C(c1ccc2ccccc2c1)C1CCC2(CC1)COC(Nc1ccc(OC)cc1)OO2 (stereo not given) | 100 | 100 | Active | 5.46 |  |  |  |  |  | 
17 | C=C(c1cccc2ccccc12)C1CCC2(CC1)COC(Nc1ccc(F)cc1)OO2 (stereo not given) | 100 | 100 | Active | 5.75 |  |  |  |  |  | 
18 | C=C(c1ccc2c(c1)Cc1ccccc1-2)C1CCC2(CC1)COC(Nc1ccc(Cl)cc1)OO2 (stereo not given) | 100 |  | Active | 6.88 |  |  |  |  |  | 
19 | C=C(c1ccc2ccccc2c1)C1CCC2(CC1)COC(Nc1ccc(C(F)(F)F)cc1)OO2 (single isomer, unassigned; more polar) [listing 2 of 2 here] |  |  |  |  |  |  |  | 100 |  | 
20 | C=C(c1ccc2ccccc2c1)C1CCC2(CC1)COC(Nc1ccc(F)cc1)OO2 (stereo not given) | 100 | 100 | Active | 5.75 |  |  | 100 |  |  | 

Row | Structure (SMILES) | Activity [1] [%] | Activity [2] [%] | Activity [3] | logP [4] | Activity [5] | Activity [6] | Activity [7] [%] | Activity ([8]; 12 mg/kg) [%] | Activity [8] [%] | Activity [9]
21 | C=C(c1ccc2ccc3ccccc3c2c1)C1CCC2(CC1)COC(Nc1ccc(C)cc1)OO2 (stereo not given) | 100 | 100 | Active | 7.07 | Active |  | 100 |  |  | 
22 | C=C(c1ccc2ccc3ccccc3c2c1)C1CCC2(CC1)COC(Nc1ccccc1-c1ccccc1)OO2 (stereo not given) | 100 | 74.36 | Active | 8.26 | inactive |  |  |  |  | 
23 | C=C(c1cccc2ccccc12)C1CCC2(CC1)COC(Nc1ccc(OC)cc1)OO2 (stereo not given) | 100 | 100 | Active | 5.46 |  |  |  |  |  | 
24 | C=C(c1ccc2ccccc2c1)C1CCC2(CC1)COC(Nc1ccccc1)OO2 (stereo not given) | 100 | 100 | Active | 5.59 |  |  |  |  |  | 
25 | C=C(c1ccc2ccccc2c1)C1CCC2(CC1)COC(Nc1ccc(Cl)cc1)OO2 (stereo not given) | 100 | 100 | Active | 6.15 | Active | inactive | 100 |  | 60 | inactive
26 | C=C(c1cccc2ccccc12)C1CCC2(CC1)COC(Nc1ccc(C)cc1)OO2 (stereo not given) | 100 | 100 |  | 6.08 |  |  |  |  |  | 
27 | C=C(c1ccc2ccc3ccccc3c2c1)C1CCC2(CC1)COC(Nc1ccc(Cl)cc1)OO2 (stereo not given) | 100 | 76.9 | Active | 7.14 |  |  |  |  |  | 
28 | C=C(c1ccc2ccc3ccccc3c2c1)C1CCC2(CC1)COC(Nc1ccccc1)OO2 (stereo not given) | 100 | 100 | Active | 6.59 |  |  | 100 |  |  | 
29 | C=C(c1ccc2ccc3ccccc3c2c1)C1CCC2(CC1)COC(Nc1cc(Cl)cc(Cl)c1)OO2 (stereo not given) | 100 | 62.5 | Active | 7.7 |  |  |  |  |  | 
30 | C=C(c1ccc2c(c1)Cc1ccccc1-2)C1CCC2(CC1)COC(Nc1ccccc1-c1ccccc1)OO2 (stereo not given) | 100 |  | inactive | 8 |  |  |  |  |  | 
31 | C=C(c1ccc2c(c1)Cc1ccccc1-2)C1CCC2(CC1)COC(Nc1ccc(F)cc1)OO2 (stereo not given) | 100 | 100 | Active | 6.48 |  |  |  |  |  | 
32 | C=C(c1ccc2ccccc2c1)C1CCC2(CC1)COC(Nc1ccc(C(F)(F)F)cc1)OO2 (single isomer, unassigned; less polar) [listing 2 of 2 here] |  |  | Active |  | Active | Active |  |  |  | inactive
33 | C=C(c1cccc2ccccc12)C1CCC2(CC1)COC(Nc1cccc(C(F)(F)F)c1)OO2 (stereo not given) | 100 | 100 | Active | 6.51 |  |  |  |  |  | 
34 | C=C(c1ccc2ccc3ccccc3c2c1)C1CCC2(CC1)COC(Nc1ccc(C(F)(F)F)cc1)OO2 (stereo not given) | 100 | 82.22 | Active | 7.51 | inactive |  |  |  |  | 
35 | C=C(c1ccc2c(c1)Cc1ccccc1-2)C1CCC2(CC1)COC(Nc1cccc(C(F)(F)F)c1)OO2 (stereo not given) | 100 | 100 | Active | 7.25 | inactive |  |  |  |  | 
36 | C=C(c1ccc2ccccc2c1)C1CCC2(CC1)COC(Nc1ccccc1-c1ccccc1)OO2 (stereo not given) | 100 | 100 | Active | 7.26 |  |  |  |  |  | 
37 | C=C(c1ccc2c(c1)Cc1ccccc1-2)C1CCC2(CC1)COC(Nc1cc(Cl)cc(Cl)c1)OO2 (stereo not given) | 100 |  | inactive | 7.44 |  |  |  |  |  | 
38 | C=C(c1cccc2ccccc12)C1CCC2(CC1)COC(Nc1ccccc1-c1ccccc1)OO2 (stereo not given) | 100 | 100 | Active | 7.26 |  |  |  |  |  | 
39 | C=C(c1cccc2ccccc12)C1CCC2(CC1)COC(Nc1ccccc1)OO2 (stereo not given) | 100 | 100 | Active | 5.59 |  |  |  |  |  | 
40 | C=C(c1cccc2ccccc12)C1CCC2(CC1)COC(Nc1cc(Cl)cc(Cl)c1)OO2 (stereo not given) | 100 | 100 | Active | 6.71 |  |  |  |  |  | 
